ChEMBL document CHEMBL4819008, “Design, synthesis, and evaluation of "dual-site"-binding diarylpyrimidines targeting both NNIBP and the NNRTI adjacent site of the HIV-1 reverse transcriptase” (Eur J Med Chem, 2021)

Experiments:
[1] = Selectivity index, ratio of CC50 for human TZM-bl cells to EC50 for wild type HIV1 NL4-3 infected in human TZM-bl cells; type: toxicity, cell-based; conditions: read-out: Ratio CC50/EC50
Summary of the method: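 Selectivity index is CC50/EC50, with both values from the TZM-bl assays: NL4-3 single-round luciferase infection and CytoTox-Glo viability, each over 1 day.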

[2] = tested on: Human immunodeficiency virus 1; experiment: Antiviral activity against wild type HIV1 NL4-3 infected in human TZM-bl cells assessed as reduction in viral infection measured after 1 day by luciferase reporter gene assay based luminiscence assay; type: functional, organism-based; conditions: Human immunodeficiency virus 1, NL4-3, TZM-bl, 24 h
Summary of the method: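 TZM-bl cells got a single-round infection with 800 TCID50 of NL4-3 at various compound concentrations, top concentration 100 ng/mL. Luminescence was read 1 day post-infection. EC50 is the concentration giving a 50% decrease in luciferase RLU versus control wells, determined in at least triplicate.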

[3] = Cytotoxicity against human TZM-bl cells assessed as reduction in cell viability measured after 1 day by CytoTox-Glo assay; type: cell-based
Summary of the method: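 TZM-bl cells were cultured 1 day with various compound concentrations, in parallel with the antiviral assay, top concentration 100 ng/mL. Viable cells were measured by CytoTox-Glo. CC50 is the concentration causing a 50% reduction in cell viability.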

[4] = tested on: Human immunodeficiency virus 1; experiment: Antiviral activity against HIV-1 harboring reverse transcriptase F227L/V106A mutant infected in human MT4 cells assessed as inhibition of virus induced cytopathic effect measured after 5 days by MTT assay; type: functional, organism-based; conditions: Human immunodeficiency virus 1, MT4, 120 h
Summary of the method: (§1)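 MT-4 cells, exponentially growing, resuspended at 6 × 10^5 cells/mL and infected with the mutant HIV-1 stock at 100–300 CCID50. Compounds were added as 5-fold serial dilutions, in triplicate wells, alongside mock-infected wells. After 5 days, viability was read by MTT reduction at 540 and 690 nm using the median OD of three wells. EC50 is the concentration giving 50% protection from viral cytopathogenicity.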

[5] = tested on: Human immunodeficiency virus 1; experiment: Antiviral activity against HIV-1 harboring reverse transcriptase Y188L mutant infected in human MT4 cells assessed as inhibition of virus induced cytopathic effect measured after 5 days by MTT assay; type: functional, organism-based; conditions: Human immunodeficiency virus 1, MT4, 120 h; summary of the method: as §1
[6] = tested on: Human immunodeficiency virus 1; experiment: Antiviral activity against wild type HIV-1 3B infected in human MT4 cells assessed as inhibition of virus-induced cytopathic effect measured after 5 days by MTT assay; type: functional, organism-based; conditions: Human immunodeficiency virus 1, 3B, MT4, 120 h
Summary of the method: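 MT-4 cells at 6 × 10^5 cells/mL were infected with virus stock at 100–300 CCID50 in the presence of serial 5-fold compound dilutions, in triplicate wells. Viability was read by MTT reduction 5 days after infection, with absorbance at 540 and 690 nm and the median OD of three wells used. EC50 is the concentration giving 50% protection from viral cytopathicity.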

[7] = Antiviral activity against HIV-2 ROD infected in human MT4 cells assessed as protection against virus-induced cytopathic effect measured after 5 days by MTT assay; conditions: Human immunodeficiency virus 2, ISOLATE ROD, MT4, 120 h
[8] = tested on: Human immunodeficiency virus 1; experiment: Antiviral activity against HIV-1 harboring reverse transcriptase L100I mutant infected in human MT4 cells assessed as inhibition of virus induced cytopathic effect measured after 5 days by MTT assay; type: functional, organism-based; conditions: Human immunodeficiency virus 1, MT4, 120 h; summary of the method: as §1
[9] = tested on: Human immunodeficiency virus 1; experiment: Antiviral activity against HIV-1 harboring reverse transcriptase Y181C mutant infected in human MT4 cells assessed as inhibition of virus induced cytopathic effect measured after 5 days by MTT assay; type: functional, organism-based; conditions: Human immunodeficiency virus 1, MT4, 120 h; summary of the method: as §1
[10] = Selectivity index, ratio of CC50 for human MT4 cells to EC50 for wild type HIV-1 3B infected in human MT4 cells; type: toxicity, cell-based; conditions: read-out: Ratio CC50/EC50
[11] = tested on: Human immunodeficiency virus 1; experiment: Antiviral activity against HIV-1 harboring reverse transcriptase RES056 mutant infected in human MT4 cells assessed as inhibition of virus induced cytopathic effect measured after 5 days by MTT assay; type: functional, organism-based; conditions: Human immunodeficiency virus 1, MT4, 120 h; summary of the method: as §1
[12] = Cytotoxicity against human MT4 cells assessed as reduction in cell viability measured after 5 days by MTT assay; type: cell-based; conditions: time 5 day
Summary of the method: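 Mock-infected MT-4 cells (6 × 10^5 cells/mL) were run in parallel with the infected wells, under serial 5-fold compound dilutions in triplicate. MTT viability was read after 5 days and the median OD of three wells used. CC50 is the concentration that reduced OD540 of the mock-infected cells by 50%.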

[13] = tested on: Human immunodeficiency virus 1; experiment: Antiviral activity against HIV-1 harboring reverse transcriptase E138K mutant infected in human MT4 cells assessed as inhibition of virus induced cytopathic effect measured after 5 days by MTT assay; type: functional, organism-based; conditions: Human immunodeficiency virus 1, MT4, 120 h; summary of the method: as §1
[14] = tested on: Human immunodeficiency virus 1; experiment: Antiviral activity against HIV-1 harboring reverse transcriptase K103N mutant infected in human MT4 cells assessed as inhibition of virus induced cytopathic effect measured after 5 days by MTT assay; type: functional, organism-based; conditions: Human immunodeficiency virus 1, MT4, 120 h; summary of the method: as §1
[15] = target: Human immunodeficiency virus type 1 reverse transcriptase (Human immunodeficiency virus 1, UniProt Q72547); experiment: Inhibition of HIV-1 reverse transcriptase assessed as reduction in biotin-dUTP incorporation into cDNA incubated for 1 hr with DIG-dUTP, biotin-dUTP and dTTP followed by transferring onto streptavidin-coated plate and measured after 1 hr by ELISA
Summary of the method: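 Recombinant WT HIV-1 RT was tested with a Roche colorimetric kit. Enzyme, reconstituted template, DIG-dUTP, biotin-dUTP and dTTP were incubated 1 h at 37 °C in incubation buffer with or without inhibitor. The mix was then held 1 h at 37 °C on a streptavidin-coated plate, then anti-DIG-POD 1 h at 37 °C, then ABTS at 25 °C, and read at OD405.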

Structure (SMILES) | EC50 [2] [nM] | selectivity ratio [1] | CC50 at 24 h [3] [nM] | EC50 [4] [nM] | EC50 [5] [nM] | EC50 [6] [nM] | EC50 [7] [nM] | EC50 [8] [nM] | EC50 [9] [nM] | selectivity ratio [10] | EC50 [11] [nM] | CC50 at 120 h [12] [nM] | EC50 [13] [nM] | EC50 [14] [nM] | IC50 [15] [nM]
Cc1cc(C#N)cc(C)c1Oc1nc(Nc2ccc(C#N)cc2)ncc1/C=C/C(=O)NCCCN1CCOCC1 | 3.53 | > 53 | > 186 | 443 | 212 | 10.5 | > 23000 | 254 | 124 | 2200 | 1210 | 23000 | 22.6 | 22 | 
Cc1cc(C#N)cc(C)c1Oc1nc(Nc2ccc(C#N)cc2)ncc1/C=C/C(=O)NCCN1CCOCC1 | 3.44 | > 56 | > 190 | 462 | 123 | 8.5 | > 22400 | 263 | 108 | 2630 | 1750 | 22400 | 21.8 | 18.5 | 
O=C1Nc2ccc(Cl)cc2[C@@](C#CC2CC2)(C(F)(F)F)O1 [EFAVIRENZ] | 5.2 | > 1210 | > 6300 | 169 | 148 | 2.5 |  | 30.8 | 5.2 | > 2570 | 273 | > 6300 | 5.7 | 63.7 | 
Cc1cc(C#N)cc(C)c1Oc1nc(Nc2ccc(C#N)cc2)ncc1SCC(=O)NCCCN1CCOCC1 | 3.77 | > 48 | > 179 | 182 | 38.7 | 3.7 | > 24000 | 16.3 | 19.1 | 6540 | 332 | 24000 | 37.3 | 2.2 | 35
Cc1cc(C#N)cc(C)c1Oc1nc(Nc2ccc(C#N)cc2)nc(N)c1Br [ETRAVIRINE] | 1.45 |  | > 229 | 8.2 | 15.5 |  |  | 10.2 |  |  | 60.2 | > 4600 |  | 2.3 | 

Further lines, with some results ahead:

EC50 [2] [nM] | Structure (SMILES) | selectivity ratio [1] | CC50 at 24 h [3] [nM] | EC50 [4] [nM] | EC50 [5] [nM] | EC50 [6] [nM] | EC50 [7] [nM] | EC50 [8] [nM] | EC50 [9] [nM] | selectivity ratio [10] | EC50 [11] [nM] | CC50 at 120 h [12] [nM] | EC50 [13] [nM] | EC50 [14] [nM] | IC50 [15] [nM]
13.6 | Cc1cc(C#N)cc(C)c1Oc1nc(Nc2ccc(C#N)cc2)ncc1/C=C/C(=O)NCC1CCN(S(C)(=O)=O)C1 (stereo not drawn) | > 13 | > 175 |  |  |  |  |  |  |  |  |  |  |  | 
12.8 | Cc1cc(C#N)cc(C)c1Oc1nc(Nc2ccc(C#N)cc2)ncc1/C=C/C(=O)NCC1CCN(S(C)(=O)=O)CC1 | > 13 | > 171 |  |  |  |  |  |  |  |  |  |  |  | 
5.36 | Cc1cc(C#N)cc(C)c1Oc1nc(Nc2ccc(C#N)cc2)ncc1/C=C/C(N)=O | > 45 | > 243 |  |  |  |  |  |  |  |  |  |  |  | 
14.2 | Cc1cc(C#N)cc(C)c1Oc1nc(Nc2ccc(C#N)cc2)ncc1/C=C/C(=O)NC1CCN(S(C)(=O)=O)CC1 | > 12 | > 175 |  |  |  |  |  |  |  |  |  |  |  | 
49.9 | CC(=O)N1CCN(C(=O)/C=C/c2cnc(Nc3ccc(C#N)cc3)nc2Oc2c(C)cc(C#N)cc2C)CC1 | > 4 | > 192 |  |  |  |  |  |  |  |  |  |  |  | 
18.7 | CCOC(=O)/C=C/c1cnc(Nc2ccc(C#N)cc2)nc1Oc1c(C)cc(C#N)cc1C | > 12 | > 227 |  |  |  |  |  |  |  |  |  |  |  | 
13.7 | Cc1cc(C#N)cc(C)c1Oc1nc(Nc2ccc(C#N)cc2)ncc1/C=C/C(=O)N1CCN(C(=O)C(F)(F)F)CC1 | > 13 | > 174 |  |  |  |  |  |  |  |  |  |  |  | 
49.3 | Cc1cc(C#N)cc(C)c1Oc1nc(Nc2ccc(C#N)cc2)ncc1/C=C/C(=O)N1CCN(C=O)CC1 | > 4 | > 197 |  |  |  |  |  |  |  |  |  |  |  | 
